Active and inactive are the calls of the source. The rule behind the calls is not given here.
Key:
[1] = Inhibition of alcohol dehydrogenase
[2] = molecular target: T1, NAD-dependent protein deacetylase sirtuin-1 (Homo sapiens) (UniProt Q96EB6); assay: Inhibition of SIRT1
T1 sequence (whole entry): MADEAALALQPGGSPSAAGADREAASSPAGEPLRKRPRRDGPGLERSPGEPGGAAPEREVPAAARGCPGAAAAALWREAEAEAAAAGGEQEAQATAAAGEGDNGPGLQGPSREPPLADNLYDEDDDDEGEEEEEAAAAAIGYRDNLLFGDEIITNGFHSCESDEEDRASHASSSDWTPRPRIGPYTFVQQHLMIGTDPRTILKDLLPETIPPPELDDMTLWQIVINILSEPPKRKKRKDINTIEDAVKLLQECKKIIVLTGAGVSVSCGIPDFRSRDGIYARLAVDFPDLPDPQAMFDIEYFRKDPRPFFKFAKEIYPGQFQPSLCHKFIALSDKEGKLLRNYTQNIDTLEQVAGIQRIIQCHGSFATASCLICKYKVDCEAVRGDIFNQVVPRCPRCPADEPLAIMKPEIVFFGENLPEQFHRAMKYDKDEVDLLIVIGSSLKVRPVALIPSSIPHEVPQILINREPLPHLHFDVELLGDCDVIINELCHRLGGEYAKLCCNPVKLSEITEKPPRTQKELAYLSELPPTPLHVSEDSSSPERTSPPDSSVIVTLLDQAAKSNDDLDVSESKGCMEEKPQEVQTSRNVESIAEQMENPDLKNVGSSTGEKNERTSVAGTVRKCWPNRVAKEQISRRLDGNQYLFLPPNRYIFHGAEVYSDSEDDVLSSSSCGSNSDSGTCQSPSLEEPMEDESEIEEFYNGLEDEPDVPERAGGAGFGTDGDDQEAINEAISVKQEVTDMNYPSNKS

[3] = molecular target: Poly(ADP-ribose) glycohydrolase (Homo sapiens) (UniProt Q86W56); assay: Inhibition of PARG using [alpha-32P]ADP-ribose polymers up to 500 uM after 5 mins by TRAP assay
[4] = molecular target: Poly [ADP-ribose] polymerase 1 (Homo sapiens, UniProt P09874); assay: Inhibition of PARP-1 using [32P]-NAD+ after 15 mins
[5] = molecular target: Poly(ADP-ribose) glycohydrolase (Homo sapiens) (UniProt Q86W56); assay: Inhibition of PARG using [alpha-32P]ADP-ribose polymers at 500 uM after 5 mins by TRAP assay
[6] = Selectivity ratio of IC50 for PARP-1 to IC50 for PARG
[7] = molecular target: Poly(ADP-ribose) glycohydrolase (Homo sapiens) (UniProt Q86W56); settings: SCC-25, 1 mM
[8] = molecular target: Poly(ADP-ribose) glycohydrolase (Homo sapiens) (UniProt Q86W56); settings: SCC-25, 1 mM; remark: listed apart in the source
[9] = molecular target: Poly(ADP-ribose) glycohydrolase (Homo sapiens) (UniProt Q86W56); settings: SCC-25, 1 mM; remark: listed apart in the source
[10] = molecular target: PARP 1, 2 and 3 (Homo sapiens) (UniProt P09874+Q9Y6F1+Q9UGN5); assay: Inhibition of PARP in human SCC25 cells assessed as inhibition of MNNG-induced NAD(H) depletion at 1 mM preincubated for 5 mins before MNNG challenge measured after 30 mins; format: cell-based; settings: SCC-25
In short: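 SCC-25 cells (90% confluent, 35 mm dishes) pretreated 5 min with compound, then 5 μg/mL MNNG for 30 min; HClO4 extraction, KOH/KH2PO4 neutralization; NAD by enzymatic cycling (alcohol dehydrogenase, phenazine ethosulfate, MTT, 37°C 30 min), A570; normalized to cell protein.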

[11] = molecular target: Poly(ADP-ribose) glycohydrolase (Homo sapiens) (UniProt Q86W56); assay: Inhibition of PARG in human SCC25 cells assessed as inhibition of MNNG-induced poly(ADP-ribose) formation at 1 mM after 20 mins by chemiluminescent ELISA; format: cell-based; settings: SCC-25
In short: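 SCC-25 cells at 90% confluence in 35 mm dishes; 5 μg/mL MNNG used to induce PAR; lysed in buffer with 1% SDS; ADP-ribose polymers quantified by chemiluminescent ELISA (kit protocol, minor changes); PAR normalized to cell count.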

Sequence of Poly(ADP-ribose) glycohydrolase (Homo sapiens) (Q86W56 whole entry, looked up): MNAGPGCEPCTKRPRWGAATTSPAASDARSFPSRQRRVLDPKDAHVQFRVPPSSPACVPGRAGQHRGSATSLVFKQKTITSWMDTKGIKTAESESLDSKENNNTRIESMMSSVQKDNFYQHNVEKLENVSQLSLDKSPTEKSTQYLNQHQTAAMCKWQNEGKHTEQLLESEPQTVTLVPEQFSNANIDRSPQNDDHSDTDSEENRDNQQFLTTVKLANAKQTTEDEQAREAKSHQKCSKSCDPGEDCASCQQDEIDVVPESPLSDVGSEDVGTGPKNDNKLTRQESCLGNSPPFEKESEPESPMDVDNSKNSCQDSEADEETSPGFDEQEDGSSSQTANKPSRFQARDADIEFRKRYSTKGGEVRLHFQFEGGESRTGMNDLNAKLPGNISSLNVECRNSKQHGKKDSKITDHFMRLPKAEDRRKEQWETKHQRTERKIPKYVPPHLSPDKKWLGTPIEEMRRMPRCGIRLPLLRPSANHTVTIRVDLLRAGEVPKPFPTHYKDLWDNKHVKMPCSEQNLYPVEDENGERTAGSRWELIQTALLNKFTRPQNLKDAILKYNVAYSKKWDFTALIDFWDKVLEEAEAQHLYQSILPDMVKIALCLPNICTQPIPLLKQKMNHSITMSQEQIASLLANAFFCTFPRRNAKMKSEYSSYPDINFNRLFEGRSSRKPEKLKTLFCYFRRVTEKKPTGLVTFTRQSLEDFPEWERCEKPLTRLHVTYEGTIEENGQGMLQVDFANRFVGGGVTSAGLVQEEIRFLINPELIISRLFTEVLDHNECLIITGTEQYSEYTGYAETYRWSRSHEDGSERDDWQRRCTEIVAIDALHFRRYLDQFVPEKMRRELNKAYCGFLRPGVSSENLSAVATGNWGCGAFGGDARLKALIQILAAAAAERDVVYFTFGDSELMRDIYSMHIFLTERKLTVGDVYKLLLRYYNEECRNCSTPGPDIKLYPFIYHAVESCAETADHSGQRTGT
Sequence of Poly [ADP-ribose] polymerase 1 (P09874 whole entry): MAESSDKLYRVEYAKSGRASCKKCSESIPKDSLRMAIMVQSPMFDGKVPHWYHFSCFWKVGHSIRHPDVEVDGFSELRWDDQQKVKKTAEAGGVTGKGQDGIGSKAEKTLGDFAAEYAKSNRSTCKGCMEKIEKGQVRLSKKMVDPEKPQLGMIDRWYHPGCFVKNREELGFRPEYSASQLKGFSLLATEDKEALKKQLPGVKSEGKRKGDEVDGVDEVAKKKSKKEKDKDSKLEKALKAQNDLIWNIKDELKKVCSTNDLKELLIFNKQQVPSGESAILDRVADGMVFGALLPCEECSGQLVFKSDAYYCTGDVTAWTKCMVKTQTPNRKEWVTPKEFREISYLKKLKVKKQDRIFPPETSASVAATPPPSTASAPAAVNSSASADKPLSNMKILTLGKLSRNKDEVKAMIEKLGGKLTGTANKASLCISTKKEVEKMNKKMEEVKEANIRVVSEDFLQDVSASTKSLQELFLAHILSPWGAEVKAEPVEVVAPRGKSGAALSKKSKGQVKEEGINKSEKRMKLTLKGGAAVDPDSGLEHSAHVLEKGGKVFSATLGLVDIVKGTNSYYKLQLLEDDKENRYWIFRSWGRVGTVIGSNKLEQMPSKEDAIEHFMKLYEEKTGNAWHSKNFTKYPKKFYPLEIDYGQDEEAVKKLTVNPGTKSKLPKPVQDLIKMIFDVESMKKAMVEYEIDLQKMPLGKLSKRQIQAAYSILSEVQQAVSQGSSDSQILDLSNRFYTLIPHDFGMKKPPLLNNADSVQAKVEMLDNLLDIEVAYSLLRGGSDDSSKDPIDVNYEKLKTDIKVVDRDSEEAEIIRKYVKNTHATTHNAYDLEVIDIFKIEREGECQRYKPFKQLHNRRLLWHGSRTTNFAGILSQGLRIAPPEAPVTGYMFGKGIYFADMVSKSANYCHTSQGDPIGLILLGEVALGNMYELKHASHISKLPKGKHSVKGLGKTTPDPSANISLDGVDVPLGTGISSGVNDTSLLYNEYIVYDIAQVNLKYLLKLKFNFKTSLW

inhibition [1]	inhibition [2]	Compound	other results
inactive	inactive	COc1c(Cl)cc(Cl)cc1C(=O)Nc1ccc(Oc2ccc3ccccc3c2)c(Cl)c1	inhibition [3]: inactive
		Nc1ncnc2c1ncn2[C@@H]1O[C@H](CO[P@](=O)(O)O[P@@](=O)(O)OC[C@H]2NC[C@H](O)[C@@H]2O)[C@@H](O)[C@H]1O [ADENOSINE DIPHOSPHATE (HYDROXYMETHYL)PYRROLIDINEDIOL]	IC50 [4]: > 1000 µM
inactive	inactive	O=C(Nc1ccc(Oc2ccc3ccccc3c2)c(Cl)c1)c1cc(Cl)ccc1O	
inactive	inactive	Cc1ccc(C(C)C)c(Br)c1Oc1ccc(Cl)cc1NC(=O)c1cc(Cl)cc(Br)c1O	IC50 [4]: 78 µM
inactive	inactive	O=C(Nc1ccc(Oc2ccc3ccccc3c2)c(C(F)(F)F)c1)c1cc(Cl)cc(Cl)c1O	
inactive	inactive	O=C(Nc1ccc(Oc2ccc3ccccc3c2)c(F)c1)c1cc(Cl)cc(Cl)c1O	
inactive	inactive	O=C(Nc1ccccc1Cl)c1cc(Cl)cc(Cl)c1O	IC50 [4]: 500 µM; inhibition [5]: 10%
inactive	inactive	Cc1cc(NC(=O)c2cc(Cl)cc(Cl)c2O)ccc1Oc1ccc2ccccc2c1	
inactive	inactive	Cc1ccc(NC(=O)c2cc(Cl)cc(Cl)c2O)cc1	inhibition [5]: 10%
inactive	inactive	O=C(Nc1ccc(Oc2cc3ccccc3cc2Br)c(Cl)c1)c1cc(Cl)cc(Cl)c1O	IC50 [4]: 123 µM; Ratio IC50 [6]: 15
inactive	inactive	O=C(Nc1ccc(Oc2ccc3ccccc3c2)c(Cl)c1)c1cccc(Cl)c1O	
inactive	inactive	Cc1cccc(NC(=O)c2cc(Cl)cc(Cl)c2O)c1	inhibition [5]: 10%
inactive	inactive	Oc1c(Cl)cc(Cl)cc1CNc1ccc(Oc2ccc3ccccc3c2)c(Cl)c1	inhibition [3]: inactive
inactive	inactive	O=C(Nc1ccc(Oc2ccc3ccccc3c2)cc1)c1cc(Cl)cc(Cl)c1O	
inactive	inactive	O=C(Nc1ccc(Oc2ccc3ccccc3c2)c(Cl)c1)c1cc(Cl)cc(Cl)c1O	inhibition [7]: Active; inhibition [8]: Active; inhibition [9]: Active; IC50 [4]: 120 µM; inhibition [10]: 40%
inactive	inactive	O=C(Nc1ccc(O)c(Cl)c1)c1cc(Cl)cc(Cl)c1O	inhibition [5]: < 10%
inactive	inactive	Cc1ccccc1NC(=O)c1cc(Cl)cc(Cl)c1O	inhibition [5]: 10%
inactive	inactive	O=C(Nc1ccc(Cl)cc1)c1cc(Cl)cc(Cl)c1O	inhibition [10]: Active
inactive	inactive	O=C(Nc1ccc(Oc2ccc3ccccc3c2)c(Cl)c1)c1ccccc1O	
inactive	inactive	NC(=O)c1cc(Cl)cc(Cl)c1O	inhibition [10]: Active; inhibition [5]: < 10%
inactive	inactive	CN(C(=O)c1cc(Cl)cc(Cl)c1O)c1ccc(Oc2ccc3ccccc3c2)c(Cl)c1	
inactive	inactive	O=C(Nc1ccc(Oc2ccc3ccccc3c2)c(Cl)c1)c1cc(Cl)cc(Cl)c1	inhibition [10]: Active; inhibition [3]: inactive
inactive	inactive	Cc1ccc(Oc2ccc(NC(=O)c3cc(Cl)cc(Cl)c3O)cc2Cl)cc1	
inactive	inactive	Oc1c(Cl)cc(Cl)cc1/C=N/c1ccc(Oc2ccc3ccccc3c2)c(Cl)c1	inhibition [3]: inactive
inactive	inactive	O=C(O)c1ccccc1C(=O)Nc1ccc(Oc2ccc3ccccc3c2)c(Cl)c1	IC50 [4]: 66 µM
inactive	inactive	O=C(Nc1ccccc1)c1cc(Cl)cc(Cl)c1O	inhibition [5]: < 10%
inactive	inactive	O=C(Nc1ccc(Oc2ccccc2)c(Cl)c1)c1cc(Cl)cc(Cl)c1O	
inactive	inactive	O=C(Nc1cc(Cl)ccc1Oc1ccc2ccccc2c1Cl)c1cc(Cl)cc(Br)c1O	
		NC(=O)c1ccccc1 [BENZAMIDE]	IC50 [4]: 5.4 µM; inhibition [10]: Active; inhibition [11]: Active

Compound	inhibition [1]	inhibition [2]	other results
O=C(Nc1cccc(Cl)c1)c1cc(Cl)cc(Cl)c1O	inactive	inactive	IC50 [4]: 500 µM

From ChEMBL document CHEMBL1811898, “Discovery and structure-activity relationships of modified salicylanilides as cell permeable inhibitors of poly(ADP-ribose) glycohydrolase (PARG)” (J Med Chem, 2011)
